ChEMBL document CHEMBL1140730, “Validation of diacyl glycerolacyltransferase I as a novel target for the treatment of obesity and dyslipidemia using a potent and selective small molecule inhibitor” (J Med Chem, 2008)
Active and inactive are the calls of the source. The rule behind the calls is not given here.

Columns and labels:
[1] = biological target: T1, Diacylglycerol O-acyltransferase 1 (Homo sapiens, UniProt O75907); experiment: Inhibition of human recombinant DGAT1 expressed in Sf9 cells
T1 sequence (O75907 whole entry): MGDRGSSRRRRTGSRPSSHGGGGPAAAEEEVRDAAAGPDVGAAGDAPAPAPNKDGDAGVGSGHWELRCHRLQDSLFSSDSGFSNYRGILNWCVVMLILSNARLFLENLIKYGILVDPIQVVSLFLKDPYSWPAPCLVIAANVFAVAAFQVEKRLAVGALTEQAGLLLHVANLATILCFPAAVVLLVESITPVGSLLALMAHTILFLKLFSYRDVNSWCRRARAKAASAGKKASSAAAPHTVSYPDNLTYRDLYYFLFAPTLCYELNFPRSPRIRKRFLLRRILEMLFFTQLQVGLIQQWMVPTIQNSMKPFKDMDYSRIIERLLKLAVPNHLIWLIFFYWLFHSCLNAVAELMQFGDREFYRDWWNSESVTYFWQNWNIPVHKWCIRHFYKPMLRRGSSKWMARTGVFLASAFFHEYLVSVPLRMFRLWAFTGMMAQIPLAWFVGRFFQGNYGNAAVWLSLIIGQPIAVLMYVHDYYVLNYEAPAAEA

[2] = biological target: T2, Diacylglycerol O-acyltransferase 1 (Mus musculus, UniProt Q9Z2A7); experiment: Inhibition of mouse recombinant DGAT1 expressed in Sf9 cells
T2 sequence (Q9Z2A7 whole entry): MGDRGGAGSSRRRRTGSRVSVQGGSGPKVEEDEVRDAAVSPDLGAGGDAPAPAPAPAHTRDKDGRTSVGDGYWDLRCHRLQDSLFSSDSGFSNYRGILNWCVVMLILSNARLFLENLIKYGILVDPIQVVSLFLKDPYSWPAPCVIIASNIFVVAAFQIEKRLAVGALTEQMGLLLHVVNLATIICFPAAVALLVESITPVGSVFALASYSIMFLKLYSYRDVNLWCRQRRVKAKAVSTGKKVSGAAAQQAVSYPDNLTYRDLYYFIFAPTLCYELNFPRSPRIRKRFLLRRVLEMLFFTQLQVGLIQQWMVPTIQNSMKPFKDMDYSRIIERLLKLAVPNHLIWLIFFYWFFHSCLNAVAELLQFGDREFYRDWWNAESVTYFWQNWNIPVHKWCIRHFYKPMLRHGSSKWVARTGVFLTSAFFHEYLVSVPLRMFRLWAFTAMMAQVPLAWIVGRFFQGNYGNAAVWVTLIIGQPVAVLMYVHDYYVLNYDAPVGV

[3] = biological target: T3, Diacylglycerol O-acyltransferase 2 (Mus musculus) (UniProt Q9DCV3); experiment: Inhibition of mouse DGAT2
T3 sequence (whole entry): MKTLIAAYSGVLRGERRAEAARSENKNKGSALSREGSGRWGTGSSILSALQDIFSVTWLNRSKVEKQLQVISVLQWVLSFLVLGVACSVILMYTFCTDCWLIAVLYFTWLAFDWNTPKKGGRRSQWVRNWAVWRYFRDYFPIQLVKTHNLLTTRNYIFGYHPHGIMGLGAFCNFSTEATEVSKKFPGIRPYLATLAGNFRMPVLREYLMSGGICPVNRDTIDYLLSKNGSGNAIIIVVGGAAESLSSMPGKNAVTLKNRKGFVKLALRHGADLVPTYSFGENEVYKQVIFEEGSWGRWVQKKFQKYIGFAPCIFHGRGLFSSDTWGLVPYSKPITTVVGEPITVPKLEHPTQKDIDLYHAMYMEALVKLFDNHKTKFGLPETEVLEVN

[4] = biological target: T4, Sterol O-acyltransferase 1 (Homo sapiens) (UniProt P35610); experiment: Inhibition of human ACAT1
T4 sequence (whole entry): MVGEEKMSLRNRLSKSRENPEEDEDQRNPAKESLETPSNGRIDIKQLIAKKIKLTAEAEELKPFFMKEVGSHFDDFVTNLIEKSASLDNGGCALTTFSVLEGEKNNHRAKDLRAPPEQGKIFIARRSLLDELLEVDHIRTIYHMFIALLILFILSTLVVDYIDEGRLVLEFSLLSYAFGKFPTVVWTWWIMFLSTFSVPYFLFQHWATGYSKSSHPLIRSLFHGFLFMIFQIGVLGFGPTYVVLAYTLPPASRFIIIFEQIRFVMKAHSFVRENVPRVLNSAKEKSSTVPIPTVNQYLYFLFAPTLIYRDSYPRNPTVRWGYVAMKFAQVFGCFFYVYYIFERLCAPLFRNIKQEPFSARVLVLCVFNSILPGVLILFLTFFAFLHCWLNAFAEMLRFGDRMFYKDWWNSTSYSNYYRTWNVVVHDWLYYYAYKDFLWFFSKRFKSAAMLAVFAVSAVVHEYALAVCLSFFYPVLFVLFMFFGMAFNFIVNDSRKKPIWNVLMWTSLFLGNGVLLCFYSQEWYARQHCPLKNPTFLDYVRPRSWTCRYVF

[5] = biological target: T5, Sterol O-acyltransferase 2 (Homo sapiens) (UniProt O75908); experiment: Inhibition of human ACAT2
T5 sequence (whole entry): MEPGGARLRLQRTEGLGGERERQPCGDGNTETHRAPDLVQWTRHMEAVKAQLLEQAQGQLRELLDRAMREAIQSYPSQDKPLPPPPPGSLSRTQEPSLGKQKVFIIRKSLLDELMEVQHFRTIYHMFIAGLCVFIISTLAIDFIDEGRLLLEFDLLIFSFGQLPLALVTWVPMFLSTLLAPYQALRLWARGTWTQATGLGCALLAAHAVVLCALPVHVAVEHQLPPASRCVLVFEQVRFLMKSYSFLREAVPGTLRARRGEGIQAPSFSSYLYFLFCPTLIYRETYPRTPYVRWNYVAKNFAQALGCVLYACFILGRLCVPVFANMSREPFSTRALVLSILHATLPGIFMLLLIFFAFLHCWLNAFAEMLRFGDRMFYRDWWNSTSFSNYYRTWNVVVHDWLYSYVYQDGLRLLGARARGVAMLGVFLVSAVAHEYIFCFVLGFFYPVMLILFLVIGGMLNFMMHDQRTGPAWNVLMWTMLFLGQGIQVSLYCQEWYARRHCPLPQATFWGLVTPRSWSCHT

[6] = Plasma clearance in rat at 5 mg/kg, iv; type: ADME, organism-based; design: dose 5 mg/kg, route intravenous
Procedure, shortened: (§1)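 Single-dose pharmacokinetics given iv or orally to mouse (10 mg/kg), rat (5 mg/kg) and dog (2.5 mg/kg). Half-life, Cmax, AUC, plasma clearance, volume of distribution and oral bioavailability were derived from plasma levels. Values are means, n = 3 unless stated otherwise.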

[7] = AUC in rat at 5 mg/kg, iv; type: ADME, organism-based; design: dose 5 mg/kg, route intravenous; conditions: plasma; procedure, shortened: as §1
[8] = Volume of distribution at terminal phase in rat at 5 mg/kg, iv; type: ADME, organism-based; design: dose 5 mg/kg, route intravenous; conditions: in vivo, read-out: Vbeta; procedure, shortened: as §1
[9] = Half life in DIO mouse at 10 mg/kg, po; type: ADME, organism-based; design: dose 10 mg/kg, route oral; conditions: in vivo; procedure, shortened: as §1
[10] = Cmax in DIO mouse at 10 mg/kg, po; type: ADME, organism-based; design: dose 10 mg/kg, route oral; conditions: in vivo; procedure, shortened: as §1
[11] = AUC in DIO mouse at 10 mg/kg, po; type: ADME, organism-based; design: dose 10 mg/kg, route oral; conditions: plasma; procedure, shortened: as §1
[12] = Half life in rat at 5 mg/kg, iv; type: ADME, organism-based; design: dose 5 mg/kg, route intravenous; conditions: in vivo; procedure, shortened: as §1
[13] = Half life in rat at 5 mg/kg, po; type: ADME, organism-based; design: dose 5 mg/kg, route oral; conditions: in vivo; procedure, shortened: as §1
[14] = Cmax in rat at 5 mg/kg, po; type: ADME, organism-based; design: dose 5 mg/kg, route oral; conditions: in vivo; procedure, shortened: as §1
[15] = AUC in rat at 5 mg/kg, po; type: ADME, organism-based; design: dose 5 mg/kg, route oral; conditions: plasma; procedure, shortened: as §1
[16] = Oral bioavailability in rat at 5 mg/kg; type: ADME, organism-based; conditions: in vivo; procedure, shortened: as §1
[17] = Half life in dog at 2.5 mg/kg, iv; type: ADME, organism-based, Canis lupus familiaris; design: dose 2.5 mg/kg, route intravenous; conditions: in vivo; procedure, shortened: as §1
[18] = Volume of distribution at terminal phase in dog at 2.5 mg/kg, iv; type: ADME, organism-based, Canis lupus familiaris; design: dose 2.5 mg/kg, route intravenous; conditions: in vivo, read-out: Vbeta; procedure, shortened: as §1
[19] = AUC in dog at 2.5 mg/kg, iv; type: ADME, organism-based, Canis lupus familiaris; design: dose 2.5 mg/kg, route intravenous; conditions: plasma; procedure, shortened: as §1
[20] = Plasma clearance in dog at 2.5 mg/kg, iv; type: ADME, organism-based, Canis lupus familiaris; design: dose 2.5 mg/kg, route intravenous; procedure, shortened: as §1
[21] = Half life in dog at 2.5 mg/kg, po; type: ADME, organism-based, Canis lupus familiaris; design: dose 2.5 mg/kg, route oral; conditions: in vivo; procedure, shortened: as §1
[22] = Cmax in dog at 2.5 mg/kg, po; type: ADME, organism-based, Canis lupus familiaris; design: dose 2.5 mg/kg, route oral; conditions: in vivo; procedure, shortened: as §1
[23] = AUC in dog at 2.5 mg/kg, po; type: ADME, organism-based, Canis lupus familiaris; design: dose 2.5 mg/kg, route oral; conditions: plasma; procedure, shortened: as §1
[24] = Oral bioavailability in dog at 2.5 mg/kg; type: ADME, organism-based, Canis lupus familiaris; conditions: in vivo; procedure, shortened: as §1
Mus musculus [25] = experiment: Decrease in body weight in DIO C57BL/6J mouse at 3 mg/kg, po bid after 7 days; type: functional, organism-based; design: dose 3 mg/kg
Procedure, shortened: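 DIO mice kept on high-fat diet ad libitum were dosed orally for four weeks, either 3 mg/kg bid in 1% Tween-80/water or a reference at 10 mg/kg qd, alongside a vehicle group. Body weight was measured on days 1, 5, 7, 14 and 27 and expressed as change in grams from day zero. Mean ± SEM, n = 9, compared with vehicle.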

Mus musculus [26] = experiment: Decrease in liver triglyceride level in DIO C57BL/6J mouse at 3 mg/kg, po after 28 days; type: functional
Procedure, shortened: (§2)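 DIO mice on high-fat diet were dosed orally for four weeks at 3 mg/kg bid in 1% Tween-80/water, or a reference at 10 mg/kg qd. Liver triglycerides were determined on day 28 only. Mean ± SEM, n = 9, compared with vehicle.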

Mus musculus [27] = experiment: Increase in liver triglyceride level in DIO C57BL/6J mouse at 3 mg/kg, po after 28 days; type: ADME, organism-based; design: dose 3 mg/kg, route oral; conditions: in vivo, 672 h; procedure, shortened: as §2
[28] = Cmax in C57BL/6J mouse at 3 mg/kg, po after 1 hr; type: ADME, organism-based; design: dose 3 mg/kg, route oral; conditions: in vivo
Procedure, shortened: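 On day 28 of oral dosing at 3 mg/kg bid in DIO mice, plasma drug concentration was measured at 1 h (n = 3) and 17 h (n = 9) after the final dose. Mean ± SEM.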

Mus musculus [29] = experiment: Reduction of chylomicron-derived serum triglyceride level in acute lipid challenged DIO C57BL/6J mouse at 0.3 mg/kg, po; type: functional; design: scale not given: the % may be the effect or the level left
Procedure, shortened: (§3)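 DIO mice were dosed orally at 0.3, 3 or 30 mg/kg: bid on days 1–2, fasted overnight, then dosed once on day 3. One hour after the final dose a corn oil bolus was given by gavage, and plasma triglycerides were measured 1 h later. Percent inhibition for the 0.3 and 3 mg/kg doses is relative to the 30 mg/kg dose. Mean ± SEM, n = 9.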

Mus musculus [30] = experiment: Reduction of chylomicron-derived serum triglyceride level in acute lipid challenged DIO C57BL/6J mouse at 3 mg/kg, po; type: functional; design: scale not given: the % may be the effect or the level left; procedure, shortened: as §3
Mus musculus [31] = experiment: Reduction of chylomicron-derived serum triglyceride level in acute lipid challenged DIO C57BL/6J mouse at 30 mg/kg, po; type: functional; design: scale not given: the % may be the effect or the level left; procedure, shortened: as §3
Mus musculus [32] = experiment: Decrease in body weight in DIO C57BL/6J mouse at 3 mg/kg, po bid after 14 days

O=C(Nc1ccccc1)Nc1ccc(-c2ccc(C(=O)[C@@H]3CCC[C@H]3C(=O)O)cc2)cc1
IC50 [1]: 7 nM
IC50 [2]: 24 nM
Activity [3]: inactive
Activity [4]: inactive
Activity [5]: inactive
clearance [6]: 0.667 mL/min/kg
AUC [7]: 145000 ng·h/mL
Vd [8]: 0.21 L/kg
half-life [9]: 6.5 h
Cmax [10]: 3510 ng/mL
AUC [11]: 15200 ng·h/mL
half-life [12]: 3.9 h
half-life [13]: 2.7 h
Cmax [14]: 8530 ng/mL
AUC [15]: 80200 ng·h/mL
bioavailability [16]: 55.2%
half-life [17]: 3.3 h
Vd [18]: 1.21 L/kg
AUC [19]: 11100 ng·h/mL
clearance [20]: 3.83 mL/min/kg
half-life [21]: 3.6 h
Cmax [22]: 2470 ng/mL
AUC [23]: 5500 ng·h/mL
bioavailability [24]: 49.2%
Activity (Mus musculus [25]): Active
Activity (Mus musculus [26]): 53.5 mg/dL
Activity (Mus musculus [27]): 88 mg/dL
Cmax [28]: 910 ng/mL
Activity (Mus musculus [29]): 73%
Activity (Mus musculus [30]): 93%
Activity (Mus musculus [31]): 100%
Activity (Mus musculus [32]): Active

O=C(Nc1ccccc1)Nc1ccc(-c2ccc(C(=O)[C@H]3CCC[C@@H]3C(=O)O)cc2)cc1
IC50 [1]: 96 nM

O=C(Nc1ccc(-c2ccc(C(=O)[C@@H]3CCC[C@H]3C(=O)O)cc2)cc1)Nc1ccc(C(F)(F)F)cc1
IC50 [2]: 14 nM
